Activity calls are given as the source filed them. The calls are words filed in the database; no cut-off is given here.
Columns and labels:
[1] = Displacement of [3H]Ro15-1788 from GABA-A receptor benzodiazepine binding site in bovine cerebral cortex membranes after 1 hr; assay type: cell membranes, Bos taurus, Membrane
[2] = system: Mus musculus; experiment: Anticonvulsant activity in CD1 albino mouse assessed as protection against pentylenetetrazole-induced convulsions at 10 mg/kg, po administered 30 mins prior to pentylenetetrazole challenge measured over 30 mins (reference value: 7.1%); assay type: functional
[3] = system: Mus musculus; experiment: Neurotoxicity in CD1 albino mouse assessed as decrease in number of falls from rotating rod at 30 mg/kg, po by rota-rod test relative to control; assay type: toxicity, organism-based; set-up: dose 30 mg/kg, route oral; details: in vivo, TDE = time-dependent effect
How it was run: (§1)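 Motor coordination was tested on a rota-rod turning at 24 rpm in male CD-1 mice dosed po in 1% CMC. Falls within 30 s were counted at a pretest and at 15, 30, 45 and 60 min after dosing. Each value is the mean of five mice, compared with CMC-treated controls.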

[4] = system: Mus musculus; experiment: Anxiolytic activity in CD1 albino mouse assessed as increase in time spent in illuminated side at 30 mg/kg, po administered 30 mins prior to testing measured for 5 mins by light-dark box test; assay type: functional, organism-based; set-up: dose 30 mg/kg
How it was run: (§2)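 Light/dark box: two equal acrylic compartments, one lit by a 60 W lamp, joined by a floor-level opening. Male CD-1 mice were dosed po in 1% CMC 30 min before the test, then placed in the centre of the lit side facing away from the dark side. Over 5 min, transfers and time in the light side were recorded, n = 8 mice per group.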

[5] = system: Rattus norvegicus; experiment: Procognitive effect in Harlan Wistar rat assessed as decrease in exploring time of unfamiliar rat during social investigatory behaviour at 10 to 100 mg/kg, po administered 30 mins prior to testing measured for 5 mins by social learning test relative to control; assay type: functional, organism-based
[6] = system: Rattus norvegicus; experiment: Procognitive effect in Harlan Wistar rat assessed as exploring time of familiar rat during social investigatory behaviour at 100 mg/kg, po administered 30 mins prior to testing measured for 5 mins by social learning test (reference value: 27.6 secs); assay type: functional
[7] = system: Rattus norvegicus; experiment: Procognitive effect in Harlan Wistar rat assessed as exploring time of familiar rat during social investigatory behaviour at 30 mg/kg, po administered 30 mins prior to testing measured for 5 mins by social learning test (reference value: 27.6 secs); assay type: functional
[8] = system: Rattus norvegicus; experiment: Procognitive effect in Harlan Wistar rat assessed as exploring time of familiar rat during social investigatory behaviour at 10 mg/kg, po administered 30 mins prior to testing measured for 5 mins by social learning test (reference value: 27.6 secs); assay type: functional
[9] = system: Mus musculus; experiment: Antiamnesic activity in CD1 albino mouse assessed as reversal of scopolamine-induced amnesia at 1 mg/kg, po administered 30 mins prior to scopolamine challenge measured after 24 hrs by passive avoidance test; assay type: functional, organism-based; set-up: dose 1 mg/kg
How it was run: (§3)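 Step-through passive avoidance in male CD-1 mice (22–24 g). Test drugs were given po, suspended in 1% carboxymethylcellulose at 10 ml/kg, 30 min before the training session. For the antiamnesic arm, scopolamine 1.5 mg/kg was injected immediately after punishment. Retention latency was compared with CMC-treated controls, n = 10–12 mice per group.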

[10] = system: Mus musculus; experiment: Cognitive enhancing effect in CD1 albino mouse assessed as increase in retention latency at 1 to 100 mg/kg, po administered 30 mins prior to testing measured after 24 hrs by passive avoidance test relative to control; assay type: functional, organism-based; how it was run: as §3
[11] = system: Mus musculus; experiment: Neurotoxicity in CD1 albino mouse assessed as decrease in number of falls from rotating rod at 10 mg/kg, po by rota-rod test relative to control; assay type: toxicity, organism-based; set-up: dose 10 mg/kg, route oral; details: in vivo, TDE = time-dependent effect; how it was run: as §1
[12] = system: Mus musculus; experiment: Anxiolytic activity in CD1 albino mouse assessed as increase in time spent in illuminated side at 10 mg/kg, po administered 30 mins prior to testing measured for 5 mins by light-dark box test in presence of flumazenil; assay type: functional, organism-based; set-up: dose 10 mg/kg
How it was run: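 This is the mouse light/dark box (male CD-1, 22–24 g) with flumazenil added at 100 mg/kg po. Drugs were suspended in 1% CMC and given po at 10 ml/kg, 30 min before testing. Mice started in the centre of the lit side and explored for 5 min. Transfers and time in the light side were scored. Values are means of eight mice, compared with flumazenil-treated mice.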

[13] = system: Mus musculus; experiment: Anxiolytic activity in CD1 albino mouse assessed as increase in time spent in illuminated side at 10 mg/kg, po administered 30 mins prior to testing measured for 5 mins by light-dark box test; assay type: functional, organism-based; set-up: dose 10 mg/kg
How it was run: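 Male CD-1 mice (22–24 g) were dosed po at 10 ml/kg with drug suspended in 1% carboxymethylcellulose, 30 min before the test. Each mouse was placed in the centre of the lit compartment of a two-compartment light/dark box, facing away from the dark side, and explored for 5 min. Transfers and time in the light side were recorded. Values are means of eight mice, analysed by ANOVA with Scheffé post-hoc.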

[14] = system: Mus musculus; experiment: Anxiolytic activity in CD1 albino mouse assessed as increase in time spent in illuminated side at 10 to 30 mg/kg, po administered 30 mins prior to testing measured for 5 mins by light-dark box test; assay type: functional, organism-based; how it was run: as §2
[15] = system: Rattus norvegicus; experiment: Procognitive effect in Harlan Wistar rat assessed as decrease in exploring time of unfamiliar rat during social investigatory behaviour at 10 mg/kg, po administered 30 mins prior to testing measured for 5 mins by social learning test relative to control; assay type: functional, organism-based; set-up: dose 10 mg/kg
[16] = system: Mus musculus; experiment: Cognitive enhancing effect in CD1 albino mouse assessed as increase in retention latency at 1 to 10 mg/kg, po administered 30 mins prior to testing measured after 24 hrs by passive avoidance test relative to control; assay type: functional, organism-based; how it was run: as §3
[17] = organism: Bos taurus; experiment: Displacement of [3H]Ro15-1788 from GABA-A receptor benzodiazepine binding site in bovine cerebral cortex membranes at 10 uM after 1 hr; assay type: cell membranes; details: Membrane
[18] = system: Mus musculus; experiment: Cognitive enhancing effect in CD1 albino mouse assessed as increase in retention latency at 1 to 30 mg/kg, po administered 30 mins prior to testing measured after 24 hrs by passive avoidance test relative to control; assay type: functional, organism-based; how it was run: as §3
[19] = system: Mus musculus; experiment: Antiamnesic activity in CD1 albino mouse assessed as reversal of scopolamine-induced amnesia at 3 mg/kg, po administered 30 mins prior to scopolamine challenge measured after 24 hrs by passive avoidance test; assay type: functional, organism-based; set-up: dose 3 mg/kg
[20] = system: Mus musculus; experiment: Cognitive enhancing effect in CD1 albino mouse assessed as increase in retention latency at 3 to 30 mg/kg, po administered 30 mins prior to testing measured after 24 hrs by passive avoidance test relative to control; assay type: functional, organism-based; how it was run: as §3
[21] = system: Rattus norvegicus; experiment: Procognitive effect in Harlan Wistar rat assessed as decrease in exploring time of unfamiliar rat during social investigatory behaviour at 30 mg/kg, po administered 30 mins prior to testing measured for 5 mins by social learning test relative to control; assay type: functional, organism-based; set-up: dose 30 mg/kg

## Cc1noc(-c2cnn3c2n[n+]([O-])c2ccc(OCc4cccs4)cc23)n1
[1]
  Ki: 1620 nM

## [O-][n+]1nc2c(I)cnn2c2cc(OCc3cccs3)ccc21
[2]
  Activity: 0%
[3]
  Activity: tde
[4]
  Activity: Active
[5]
  Activity: inactive
[6]
  Time: 41.9 s
[7]
  Time: 42.3 s
[8]
  Time: 32.5 s
[9]
  Activity: Active
[10]
  Activity: Active

## CN1C(=O)CN=C(c2ccccc2)c2cc(Cl)ccc21 [DIAZEPAM]
[2]
  Activity: 100%
[11]
  Activity: tde
[12]
  Activity: inactive
[13]
  Activity: Active

## [O-][n+]1nc2c(-c3ncn[nH]3)cnn2c2cc(OCc3ccccc3)ccc21
[1]
  Ki: 325 nM
[2]
  Activity: 0%
[3]
  Activity: tde
[14]
  Activity: Active
[15]
  Activity: inactive
[8]
  Time: 40.3 s
[9]
  Activity: Active
[16]
  Activity: Active

## Cc1cnn2c1nnc1ccc(Cl)cc12
[1]
  Ki: 400 nM

## CN(C)/C=N/C(=O)c1cnn2c1n[n+]([O-])c1ccc(OCc3ccncc3)cc12
[1]
  Ki: 515 nM

## Cn1ncnc1-c1cnn2c1n[n+]([O-])c1ccc(OCc3ccccc3)cc12
[17]
  inhibition: 46%

## Cc1noc(-c2cnn3c2n[n+]([O-])c2ccc(OCc4ccccc4)cc23)n1
[1]
  Ki: 70.7 nM
[2]
  Activity: 10%
[3]
  Activity: tde
[14]
  Activity: Active
[15]
  Activity: inactive
[8]
  Time: 43.1 s
[9]
  Activity: Active
[18]
  Activity: Active

## [O-][n+]1nc2c(-c3ncn[nH]3)cnn2c2cc(OCc3ccncc3)ccc21
[1]
  Ki: 168 nM

## CN(C)/C=N/C(=O)c1cnn2c1n[n+]([O-])c1ccc(OCc3cccs3)cc12
[1]
  Ki: 620 nM

## [O-][n+]1ccc(COc2ccc3c(c2)n2ncc(I)c2n[n+]3[O-])cc1
[1]
  Ki: 20.4 nM

## Cc1cnn2c1n[n+]([O-])c1ccc(Cl)cc12
[1]
  Ki: 315 nM

## CN(C)/C=N/C(=O)c1cnn2c1n[n+]([O-])c1ccc(OCc3ccccc3)cc12
[1]
  Ki: 86.6 nM

## Cc1cnn2c1n[n+]([O-])c1ccc(OCc3ccco3)cc12
[1]
  Ki: 30.9 nM

## Cc1noc(-c2cnn3c2n[n+]([O-])c2ccc(OCc4ccncc4)cc23)n1
[1]
  Ki: 453 nM
[2]
  Activity: 10%
[3]
  Activity: tde
[14]
  Activity: Active
[15]
  Activity: inactive
[8]
  Time: 44.6 s
[19]
  Activity: Active
[20]
  Activity: Active

## NC(=O)CN1CCCC1=O [PIRACETAM]
[21]
  Activity: inactive
[7]
  Time: 46.3 s

## [O-][n+]1nc2c(I)cnn2c2cc(NCc3ccncc3)ccc21
[1]
  Ki: 0.33 nM

## NC(=O)c1cnn2c1n[n+]([O-])c1ccc(OCc3ccccc3)cc12
[1]
  Ki: 324 nM

## NC(=O)c1cnn2c1n[n+]([O-])c1ccc(OCc3ccncc3)cc12
[1]
  Ki: 1200 nM

## [O-][n+]1nc2c(I)cnn2c2cc(NCc3ccco3)ccc21
[1]
  Ki: 0.23 nM

## NC(=O)c1cnn2c1n[n+]([O-])c1ccc(OCc3cccs3)cc12
[1]
  Ki: 960 nM

## Cc1cnn2c1n[n+]([O-])c1ccc(OCc3ccnc(Cl)c3)cc12
[1]
  Ki: 7.49 nM

## Cn1cnc(-c2cnn3c2n[n+]([O-])c2ccc(OCc4ccccc4)cc23)n1
[17]
  inhibition: 50%

## [O-][n+]1nc2c(I)cnn2c2cc(NCc3ccccn3)ccc21
[1]
  Ki: 0.72 nM

From ChEMBL document CHEMBL2346497, “Synthesis of novel cognition enhancers with pyrazolo[5,1-c][1,2,4]benzotriazine core acting at γ-aminobutyric acid type A (GABA(A)) receptor” (Bioorg Med Chem, 2013)
